Measured values published in ChEMBL document CHEMBL1772934, “Applications of 2-arylhydrazononitriles in synthesis: preparation of new indole containing 1,2,3-triazole, pyrazole and pyrazolo[1,5-a]pyrimidine derivatives and evaluation of their antimicrobial activities” (2011).

What was measured:
Format in all cases: functional
Conditions in all cases: read-out: DIZ
Bacillus subtilis = experiment: Antimicrobial activity against Bacillus subtilis at 1 mg/ml after 24 hrs by agar well diffusion method
Method in brief: (§1)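 A 0.1 mL aliquot of each bacterial strain was spread on nutrient agar. 4 mm wells were cut with a sterile cork borer and filled with compound in DMSO at a final concentration of 1 mg mL-1. Plates were incubated at 37 °C for 24 h. The inhibition zone diameter around each well was measured and averaged over triplicate measurements.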

Staphylococcus aureus = experiment: Antimicrobial activity against Staphylococcus aureus at 1 mg/ml after 24 hrs by agar well diffusion method; method in brief: as §1
Escherichia coli = experiment: Antimicrobial activity against Escherichia coli at 1 mg/ml after 24 hrs by agar well diffusion method; method in brief: as §1
Candida albicans = experiment: Antimicrobial activity against Candida albicans at 1 mg/ml after 48 hrs by agar well diffusion method
Method in brief: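 A 0.1 mL aliquot of the yeast was spread on potato dextrose agar. 4 mm cork-borer wells received compound in DMSO at a final concentration of 1 mg mL-1. Plates were incubated at 25 °C for 48 h. The inhibition zone diameter was read and averaged over triplicate measurements.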

`Cc1[nH]c2ccccc2c1C(=O)c1nn(-c2ccccc2)nc1NC(=O)/C(C#N)=C/N(C)C` showed a zone of inhibition at 1000 µg/mL (Bacillus subtilis) of 2.5 mm, a zone of inhibition at 1000 µg/mL (Staphylococcus aureus) of 0 mm and a zone of inhibition at 1000 µg/mL (Escherichia coli) of 0 mm. The zone of inhibition at 1000 µg/mL (Candida albicans) was 0 mm.
For `Cn1cc(C(=O)c2nn(-c3ccccc3)nc2N)c2ccccc21`, the zone of inhibition at 1000 µg/mL (Bacillus subtilis) was 6 mm, the zone of inhibition at 1000 µg/mL (Staphylococcus aureus) was 12.2 mm and the zone of inhibition at 1000 µg/mL (Escherichia coli) was 6.7 mm. The zone of inhibition at 1000 µg/mL (Candida albicans) was 10.7 mm.
Compound `Cc1[nH]c2ccccc2c1C(=O)c1nn(-c2ccccc2)nc1N` has a zone of inhibition at 1000 µg/mL (Bacillus subtilis) of 12 mm, a zone of inhibition at 1000 µg/mL (Staphylococcus aureus) of 12 mm and a zone of inhibition at 1000 µg/mL (Escherichia coli) of 8.7 mm. For the same compound, the zone of inhibition at 1000 µg/mL (Candida albicans) was 8.7 mm.
`Cc1[nH]c2ccccc2c1C(=O)c1nn(-c2ccccc2)nc1NC(=O)CC#N` showed a zone of inhibition at 1000 µg/mL (Bacillus subtilis) of 9.3 mm, a zone of inhibition at 1000 µg/mL (Staphylococcus aureus) of 0 mm and a zone of inhibition at 1000 µg/mL (Escherichia coli) of 6.2 mm. The zone of inhibition at 1000 µg/mL (Candida albicans) was 0 mm.
In the case of `Cc1[nH]c2ccccc2c1C(=O)c1nn(-c2ccccc2)nc1NC(=O)c1cn[nH]c1N`, the zone of inhibition at 1000 µg/mL (Bacillus subtilis) is reported as 11.3 mm, the zone of inhibition at 1000 µg/mL (Staphylococcus aureus) is reported as 0 mm and the zone of inhibition at 1000 µg/mL (Escherichia coli) is reported as 0 mm. The zone of inhibition at 1000 µg/mL (Candida albicans) was 0 mm.
`Cn1cc(C(=O)c2nn(-c3ccccc3)nc2NC(=O)CC#N)c2ccccc21` showed a zone of inhibition at 1000 µg/mL (Bacillus subtilis) of 6 mm, a zone of inhibition at 1000 µg/mL (Staphylococcus aureus) of 0 mm and a zone of inhibition at 1000 µg/mL (Escherichia coli) of 0 mm. It also gave a zone of inhibition at 1000 µg/mL (Candida albicans) of 0 mm.
Compound `Cc1[nH]c2ccccc2c1-c1c(C#N)c(=O)[nH]c2nn(-c3ccccc3)nc12` has a zone of inhibition at 1000 µg/mL (Bacillus subtilis) of 6 mm, a zone of inhibition at 1000 µg/mL (Staphylococcus aureus) of 0 mm and a zone of inhibition at 1000 µg/mL (Escherichia coli) of 4 mm. For the same compound, the zone of inhibition at 1000 µg/mL (Candida albicans) was 0 mm.
Work on `Cc1[nH]c2ccccc2c1C(=O)c1nn(-c2ccccc2)nc1NC(=O)c1cnn2c(-c3ccccc3)ccnc12` yielded a zone of inhibition at 1000 µg/mL (Bacillus subtilis) of 8 mm, a zone of inhibition at 1000 µg/mL (Staphylococcus aureus) of 0 mm and a zone of inhibition at 1000 µg/mL (Escherichia coli) of 5 mm. For the same compound, the zone of inhibition at 1000 µg/mL (Candida albicans) was 0 mm.
In the case of `Cn1cc(C(=O)c2nn(-c3ccccc3)nc2NC(=O)c2cnn3c(-c4cccs4)ccnc23)c2ccccc21`, the zone of inhibition at 1000 µg/mL (Bacillus subtilis) is reported as 4 mm, the zone of inhibition at 1000 µg/mL (Staphylococcus aureus) is reported as 0 mm and the zone of inhibition at 1000 µg/mL (Escherichia coli) is reported as 0 mm. The zone of inhibition at 1000 µg/mL (Candida albicans) was 5.7 mm.
Compound `Cn1cc(C(=O)CC#N)c2ccccc21` has a zone of inhibition at 1000 µg/mL (Bacillus subtilis) of 2 mm, a zone of inhibition at 1000 µg/mL (Staphylococcus aureus) of 0 mm and a zone of inhibition at 1000 µg/mL (Escherichia coli) of 0 mm. The zone of inhibition at 1000 µg/mL (Candida albicans) was 0 mm.
Work on `Cc1[nH]c2ccccc2c1C(=O)CC#N` yielded a zone of inhibition at 1000 µg/mL (Bacillus subtilis) of 3.3 mm, a zone of inhibition at 1000 µg/mL (Staphylococcus aureus) of 0 mm and a zone of inhibition at 1000 µg/mL (Escherichia coli) of 0 mm. The zone of inhibition at 1000 µg/mL (Candida albicans) was 0 mm.
With `Cn1cc(C(=O)/C(C#N)=N/Nc2ccccc2)c2ccccc21` the zone of inhibition at 1000 µg/mL (Bacillus subtilis) was 2.7 mm, the zone of inhibition at 1000 µg/mL (Staphylococcus aureus) was 0 mm and the zone of inhibition at 1000 µg/mL (Escherichia coli) was 0 mm. It also gave a zone of inhibition at 1000 µg/mL (Candida albicans) of 0 mm.
Work on `Cc1[nH]c2ccccc2c1C(=O)/C(C#N)=N/Nc1ccccc1` yielded a zone of inhibition at 1000 µg/mL (Bacillus subtilis) of 1.3 mm, a zone of inhibition at 1000 µg/mL (Staphylococcus aureus) of 0 mm and a zone of inhibition at 1000 µg/mL (Escherichia coli) of 0 mm. The zone of inhibition at 1000 µg/mL (Candida albicans) was 0 mm.
`CN(C)/C=C(\C#N)C(=O)Nc1nn(-c2ccccc2)nc1C(=O)c1cn(C)c2ccccc12` showed a zone of inhibition at 1000 µg/mL (Bacillus subtilis) of 3.3 mm, a zone of inhibition at 1000 µg/mL (Staphylococcus aureus) of 0 mm and a zone of inhibition at 1000 µg/mL (Escherichia coli) of 0 mm. For the same compound, the zone of inhibition at 1000 µg/mL (Candida albicans) was 0 mm.
With `Cn1cc(C(=O)c2nn(-c3ccccc3)nc2NC(=O)c2cn[nH]c2N)c2ccccc21` the zone of inhibition at 1000 µg/mL (Bacillus subtilis) was 2.7 mm, the zone of inhibition at 1000 µg/mL (Staphylococcus aureus) was 0 mm and the zone of inhibition at 1000 µg/mL (Escherichia coli) was 0 mm. For the same compound, the zone of inhibition at 1000 µg/mL (Candida albicans) was 0 mm.
For `Cn1cc(-c2c(C#N)c(=O)[nH]c3nn(-c4ccccc4)nc23)c2ccccc21`, the zone of inhibition at 1000 µg/mL (Bacillus subtilis) was 2 mm, the zone of inhibition at 1000 µg/mL (Staphylococcus aureus) was 0 mm and the zone of inhibition at 1000 µg/mL (Escherichia coli) was 0 mm. For the same compound, the zone of inhibition at 1000 µg/mL (Candida albicans) was 0 mm.
In the case of `Cn1cc(C(=O)c2nn(-c3ccccc3)nc2NC(=O)c2cnn3c(-c4ccccc4)ccnc23)c2ccccc21`, the zone of inhibition at 1000 µg/mL (Bacillus subtilis) is reported as 3.3 mm, the zone of inhibition at 1000 µg/mL (Staphylococcus aureus) is reported as 0 mm and the zone of inhibition at 1000 µg/mL (Escherichia coli) is reported as 0 mm. It also gave a zone of inhibition at 1000 µg/mL (Candida albicans) of 0 mm.
For `Cc1cccc(-c2ccnc3c(C(=O)Nc4nn(-c5ccccc5)nc4C(=O)c4cn(C)c5ccccc45)cnn23)n1`, the zone of inhibition at 1000 µg/mL (Bacillus subtilis) was 2.7 mm, the zone of inhibition at 1000 µg/mL (Staphylococcus aureus) was 0 mm and the zone of inhibition at 1000 µg/mL (Escherichia coli) was 0 mm. It also gave a zone of inhibition at 1000 µg/mL (Candida albicans) of 0 mm.
`Cn1cc(C(=O)c2nn(-c3ccccc3)nc2NC(=O)/C(C#N)=C/C=C/c2ccccc2)c2ccccc21` was tested, and the zone of inhibition at 1000 µg/mL (Bacillus subtilis) was 2.7 mm, the zone of inhibition at 1000 µg/mL (Staphylococcus aureus) was 0 mm and the zone of inhibition at 1000 µg/mL (Escherichia coli) was 0 mm. It also gave a zone of inhibition at 1000 µg/mL (Candida albicans) of 0 mm.
In the case of `Cc1[nH]c2ccccc2c1C(=O)c1nn(-c2ccccc2)nc1NC(=O)/C(C#N)=C/C=C/c1ccccc1`, the zone of inhibition at 1000 µg/mL (Bacillus subtilis) is reported as 3 mm, the zone of inhibition at 1000 µg/mL (Escherichia coli) is reported as 0 mm and the zone of inhibition at 1000 µg/mL (Candida albicans) is reported as 0 mm.
For `CC1(C)S[C@@H]2[C@H](NC(=O)[C@H](N)c3ccccc3)C(=O)N2[C@H]1C(=O)O` [AMPICILLIN], the zone of inhibition at 1000 µg/mL (Bacillus subtilis) was 1 mm, the zone of inhibition at 1000 µg/mL (Staphylococcus aureus) was 5 mm and the zone of inhibition at 1000 µg/mL (Escherichia coli) was 22 mm.
